Bioassay records: PubChem, Broad Institute
Hits are enriched below; roughly 1.2% of the tested compounds scored in any of these assays.
CAL PDZ FP-1 – human CAL PDZ-peptide interaction inhibition. purified CAL PDZ, TMR-peptide fluorescence polarization, 1 h. inhibition, % at 20 µM. 330,000 compounds, 0.02% hits;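 active = highest replicate inhibition of at least 40%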
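Material: tagged CAL PDZ domain; buffer or medium: 25 mM sodium phosphate pH 7.4, 150 mM NaCl, TCEP, IgG, Thesit; compound dosing: single point, 20 µM; schedule: 1 h incubation at room temperature before polarization reading; measured by: FP readout, S and P plane fluorescence; read-out basis: percent inhibition from loss of millipolarization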
CAL PDZ FP-2 – inhibitors of human CAL PDZ peptide binding | Q9HD26 | purified CAL PDZ, TMR-peptide fluorescence polarization, 1 h | inhibition, % at 24.9 µM | 300,000 compounds, 0.92% hits;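 active = mean inhibition of at least 30% with at least half of replicates also reaching 30%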
ARNT TACC3 PPI – disrupts binding between human ARNT and TACC3; Q9Y6A5; AlphaScreen His-ARNT PAS-B/GST-TACC3 binding, luminescence; TACC3 fragment carries E629A point mutation; inhibition, % at 9.99 µM; 390,000 compounds, 0.66% hits; AID 623870;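 active = mean inhibition of replicates at least 50% and at least half of replicates each reaching 50%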
CaV13 ICDI inh – Disruptors of the CACNA1D IQ motif to Ca2+-dependent inactivation inhibitor domain association, primary screening, Förster resonance energy transfer in intact living …; HEK cells, CFP/YFP FRET ICDI-IQ, plate reader, 10 min; percent FRET-ratio fall versus neutral wells; inhibition, % at 12.3 µM; 340,000 compounds, 0.098% hits; AID 743397;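 active = mean replicate inhibition of at least 30% and at least 1% of replicates passing that level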
A number is an active result; . = inactive; / = not tested or not shown; + = active, no number.

SMILES	CAL PDZ FP-1	CAL PDZ FP-2	ARNT TACC3 PPI	CaV13 ICDI inh
Cc1oc(-c2ccccc2)nc1C(=O)OCC(=O)NC(=O)NCC(C)C	.	36.8	.	.
Cc1noc(C)c1S(=O)(=O)N1CCN(S(=O)(=O)c2ccccc2C#N)CC1	.	33.9	.	.
CC(=O)c1ccc(OCC(O)CNCc2ccc3c(c2)OCO3)cc1 (stereo not drawn)	.	42	.	.
Cc1c(N=NC2=C(O)CC(C)(C)CC2=O)c(=O)n(-c2ccccc2)n1C	.	.	60.8	.
Cc1cccc(NC(=O)CCS(=O)(=O)c2ccccc2)c1	.	62.2	.	.
C[C@H]1CN([C@@H](C)CO)C(=O)c2cc(NC(=O)Nc3cccc4ccccc34)ccc2O[C@H]1CN(C)S(=O)(=O)c1ccccc1	/	/	.	/
Cc1ccc(S(=O)(=O)Cn2nnnc2C(c2ccccc2)N2CCN(c3ncccn3)CC2)cc1 (stereo not drawn)	.	.	.	.
CN(C)c1cccc(C(=O)OCC(=O)Nc2ccccc2-c2ccccc2)c1	.	.	.	.
Nn1c(SCC(=O)N2CCCC2)nnc1-c1cccs1	/	/	/	33
CCCNC(=O)[C@@H]1[C@@H](CO)[C@@H]2Cn3c(cccc3=O)[C@H]1N2Cc1cc(F)ccc1F	/	/	.	/
Cn1c(=O)c2nc(-c3ccccc3)c(-c3ccccc3)nc2n(C)c1=O	.	66	.	.
O=C1CC(c2cccc(Cl)c2)Cc2nc(N3CCN(c4ccccc4)CC3)ncc21 (stereo not drawn)	.	.	.	.
Cc1ccc2c(c1)c(C1=NC(=S)NC1=O)c(O)n2C	.	30	.	.
CN1CCN(c2ccc(Cl)cc2NC(=O)C2COc3ccccc3O2)CC1 (stereo not drawn)	.	71	.	.
Cn1c(SCC(=O)Nc2ccc3c(c2)OCCO3)nnc1-c1ccccn1	.	.	.	/
CC(C)(C)OC(=O)NCCC(=O)N/N=C/c1cccc2cccnc12	.	.	68.7	.
Cc1ccc(NC2CCCN(C(=O)CCN3CCCCO3)C2)cc1C (stereo not drawn)	.	62	.	.
C[C@@H]1CN([C@@H](C)CO)C(=O)c2cccc(NC(=O)Nc3cccc4ccccc34)c2O[C@H]1CN(C)S(=O)(=O)c1ccc(Cl)cc1	/	/	.	/
Cc1cc(C)nc(SCC(=O)Nc2ccc(S(=O)(=O)Nc3onc(C)c3C)cc2)n1	.	.	.	80.0
CC(=O)c1cc(Cl)ccc1OCC(=O)Nc1cccc(S(=O)(=O)N2CCCC2)c1	.	50.2	/	.
O=C(N/N=C/c1cccnc1)c1[nH]ncc1Br	.	49.4	.	.
CCOC(=O)c1c(C)[nH]c(C)c1S(=O)(=O)N(C)CC(=O)Nc1cccc(C)c1	.	.	.	.
Cc1ccccc1NC(=O)Cn1nc(C)c2ccccc2c1=O	.	34.5	.	.
COc1ccc(/C=N/Nc2cc(C)nc3ccc(OC)cc23)c(OC)c1	45	.	.	.
COCC(=O)N(C)C[C@H]1Oc2ncc(C#Cc3ccccc3)cc2C(=O)N([C@H](C)CO)C[C@@H]1C	/	/	.	/
SMILES	CAL PDZ FP-1	CAL PDZ FP-2	ARNT TACC3 PPI	CaV13 ICDI inh
CC1(C)C2CC=C(/C=N/NC(=O)c3ccc(O)cc3)C1C2 (stereo not drawn)	.	78	.	.
CC(C)(C)C(=O)Nc1sc(-c2ccccc2)cc1C(=O)O	.	.	.	.
N#CC(C#N)=C1C=CC=CN1/C(=C\c1ccccc1)C(=O)c1cccs1	.	.	.	63
Cn1c(NCc2ccco2)nc2c1c(=O)n(Cc1ccc(Cl)c(Cl)c1)c(=O)n2C	.	75.9	.	.
Cc1ccccc1NC(=O)CCCn1nc(C)c2c(C)n(-c3ccccc3)nc2c1=O	.	30.3	.	.
COc1ccc(OC)c(NC(=O)NNC(=O)CCCOc2ccc(Cl)cc2C)c1	.	47.8	.	.
CCC(=O)NC(c1cccs1)c1cc(Cl)c2cccnc2c1O (stereo not drawn)	.	.	.	.
Cc1ccc(CCNC(=O)CCn2c(=O)c3cccn3c3ccc(F)cc32)cc1	.	39	.	.
Cc1cc(=O)n(-c2ccc(C(=O)O)cc2)[nH]1	.	/	50	.
C[C@@H]1CN([C@H](C)CO)C(=O)c2cc(NC(=O)CCCN(C)C)ccc2O[C@@H](C)CCCCO[C@@H]1CN(C)CC1CCCCC1	/	/	.	/
COc1ccccc1NC(=S)Nc1cccc2cnccc12	.	.	76	.
COc1cccc(C(=O)N2C[C@@H]3[C@H](c4ccccc42)[C@H](CO)N3C(=O)c2cccc(F)c2)c1	/	/	.	/
Cc1ccc2[nH]c(=O)c(C3C(C#N)=C(N)Oc4c3ccc3cccnc43)cc2c1 (stereo not drawn)	.	.	50.0	.
O=C(O)c1c[nH]n2c(=S)ncnc12	/	/	/	.
CCCCN(C=O)c1c(CC)nc2ccc(C(=O)NCCc3c[nH]c4ccccc34)cn12	/	/	/	.
C[C@H]1CN([C@@H](C)CO)C(=O)c2cccc(NC(=O)Nc3ccccc3)c2O[C@@H]1CN(C)C	/	/	.	/
COc1ccc(NC(=O)Nc2ccc3c(c2)C(=O)N([C@H](C)CO)C[C@H](C)[C@@H](CN(C)C(=O)CCC(F)(F)F)OCCCC[C@@H](C)O3)cc1	/	/	.	/
CCC(CC)c1nnc(NC(=O)CCS(=O)(=O)Cc2ccccc2)s1	.	41.2	/	.
CN(C)CCCn1c(=S)[nH]c2sc3c(c2c1=O)CCCC3	.	49	.	.
COc1cc(C(=O)O)nc2ccccc12	.	.	58	.
O=C(C[C@@H]1C=C[C@H](NC(=O)Nc2cc(F)ccc2F)[C@@H](CO)O1)Nc1ccc(-c2ccccc2)cc1	/	/	.	/
O=C(CCN1CCCCO1)N1CCCC(Nc2ccc(F)c(F)c2)C1 (stereo not drawn)	.	.	.	.
Cc1cc2c(C)cc(=O)oc2c2c1NCCC2	.	.	.	32.8
COCC#Cc1cnc2c(c1)C(=O)N([C@@H](C)CO)C[C@@H](C)[C@H](CN(C)C(=O)c1ccc(F)cc1)O2	/	/	.	/
C[C@@H]1CN([C@@H](C)CO)C(=O)c2cc(NC(=O)Nc3ccc(F)cc3)ccc2O[C@@H](C)CCCCO[C@H]1CN(C)Cc1ccc(Cl)c(Cl)c1	/	/	48	/
CCOc1ccc(NC(=O)CC2C(=O)N(c3cccc(OC)c3)C(=O)N2CCOC)cc1 (stereo not drawn)	.	59	.	.
CO[C@H]1CN(C)C(=O)c2ccc(NC(=O)C3CC3)cc2OC[C@@H](C)N(C(=O)C2CCOCC2)C[C@@H]1C	/	/	.	/
O=S(=O)(Nc1ccc(Nc2ccccc2)cc1)c1ccc(F)cc1	.	.	.	.
C[C@@H]1CN([C@@H](C)CO)S(=O)(=O)c2ccc(C#CCN(C)C)cc2O[C@H]1CN(C)Cc1ccc(F)cc1	/	/	.	/
